NR3A LBD binder – NR3A (human) ligand-binding domain modulation | NR3A LBD differential scanning fluorimetry, Tm shift; 0% = protein alone, 100% = glycine-bound protein | Tm shift relative to glycine control, % at 25 µM | 2.5% of 340,000 active | AID 1259313;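 active means melting temperature shift of at least 10% of the positive control shift, at one fixed dose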
EBI2 block – EBI2 (human) antagonism | inhibition, % at 5 µM | EBI2 beta-arrestin recruitment, luminescence, 7a,25-OHC stimulated | 0.81% of 360,000 active; in the data active means inhibition above about 38%;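 further: enzyme fragment complementation signal reports receptor beta-arrestin coupling in cells; 0% = agonist plus DMSO wells and 100% = wells without agonist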
Target sequence (P32249 whole entry, looked up, the tested form may be a part): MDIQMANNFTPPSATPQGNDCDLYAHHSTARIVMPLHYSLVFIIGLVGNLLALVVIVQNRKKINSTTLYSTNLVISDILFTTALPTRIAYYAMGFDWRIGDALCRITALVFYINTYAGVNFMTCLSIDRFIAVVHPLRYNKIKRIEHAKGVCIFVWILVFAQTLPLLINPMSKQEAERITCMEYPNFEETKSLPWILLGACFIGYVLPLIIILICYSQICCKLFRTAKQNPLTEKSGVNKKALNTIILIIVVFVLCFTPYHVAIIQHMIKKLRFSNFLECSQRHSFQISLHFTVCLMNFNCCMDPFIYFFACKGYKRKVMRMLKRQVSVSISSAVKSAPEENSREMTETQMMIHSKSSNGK
SENP1 FRET inh – blocks the human SENP1 SUMO protease catalytic domain; recombinant SENP1 catalytic domain, CyPet-SUMO1-YPet FRET cleavage; inhibition, % at 10 µM; 0.21% of 360,000 active; AID 624204;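 active means inhibition at least 30% at 10 µM, raw YFP signal under a set limit, fluorescence ratio 0.5 to 1.5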;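 further: 0% = enzyme with DMSO and 100% = no enzyme wells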
Target sequence (Q9P0U3 419-644 limits assumed): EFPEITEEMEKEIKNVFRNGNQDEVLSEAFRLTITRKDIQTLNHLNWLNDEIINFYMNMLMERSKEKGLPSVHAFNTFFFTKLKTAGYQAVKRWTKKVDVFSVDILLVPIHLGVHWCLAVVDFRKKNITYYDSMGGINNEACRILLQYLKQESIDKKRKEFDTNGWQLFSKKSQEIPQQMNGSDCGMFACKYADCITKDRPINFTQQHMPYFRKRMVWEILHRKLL
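System: Recombinant human SENP1 catalytic domain, His6-tagged | Incubation: Enzyme reaction for 50 min at room temperature, dark | Medium: Tris pH 8 with BME, BSA, NP40 and catalase | Also added: 25 nM SUMO1 FRET substrate | Compound: 10 µM single point, 0.5% DMSO | Measured by: FRET fluorescence in CFP and YFP emission channels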
MPTP inh – blocks calcium-induced mitochondrial swelling | isolated mouse mitochondria, Ca2+ swelling absorbance, 30 min | inhibition, % at 10 µM | 1.4% of 360,000 active | AID 602449;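 active means inhibition of 50% or more, scaled per plate between neutral and stimulator controls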;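 further: 0% = DMSO wells given calcium and 100% = 1 mM EGTA wells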
MPTP counter – Rhodamine 123 counter-screen of mitochondrial pore hits. shares compounds with MPTP inh. inhibition, % at 10 µM. 78% of 5,000 active. isolated mitochondria, membrane potential, Rhodamine 123 fluorescence; in the data active means inhibition above about 22%;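 further: 0% = DMSO vehicle and 100% = positive control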
MPTP swell DR – dose response confirmation of mitochondrial permeability transition pore inhibitors; shares compounds with MPTP inh; isolated mitochondria swelling, absorbance; IC50, µM; 58% of 780 active; AID 651561; in the data active means IC50 below about 20 µM
MPTP counter DR – counter-screen for mitochondrial permeability transition pore inhibitors, dose response | shares compounds with MPTP inh | isolated mitochondria counterscreen, fluorescence read-out | IC50, µM | 49% of 780 active | AID 651564; in the data active means IC50 below about 80 µM
The depositor's hits bear a star; i = inactive; · = not tested or not shown. Rows were chosen to be rich in hits. Some 4.4% of all compounds tested hit in one or more screens of this group.

SMILES	NR3A LBD binder	EBI2 block	SENP1 FRET inh	MPTP inh	MPTP counter	others
O=S(=O)(NCCSc1nnnn1-c1ccccc1)c1cccs1	0	1	3	0	·
Cc1ccc(-c2noc(CCC(=O)NC3CCN(Cc4ccccc4)CC3)n2)cc1	-1	0	1	72*	5	MPTP swell DR=i;MPTP counter DR=34*
CCCCCCCC1CC(CSC(=N)N)OC1=O (stereo not drawn)	-1	-2	-2	97*	-5	MPTP swell DR=6.3*;MPTP counter DR=52*
CNC(=O)c1cc(Oc2ccc(NC(=O)Nc3ccc(Cl)c(C(F)(F)F)c3)cc2)ccn1	12*	-8	0	57*	46*
Cc1cccc(C(O)c2ncc(-c3ccc(C(F)(F)F)cc3)[nH]2)c1C (stereo not drawn)	·	8	-1	0	·
O=C(c1ccccc1C(=O)N1CCN(c2ccccc2F)CC1)N1CCN(c2ccccc2F)CC1	-1	6	8	-6	·
CC(=O)NC(NC(=S)Nc1ccc(N=Nc2ccccc2)cc1)C(Cl)(Cl)Cl (stereo not drawn)	13*	15	4	94*	62*
CCN(CC)S(=O)(=O)c1ccc(O)c(C(=O)OCC(=O)NC23CC4CC(CC(C4)C2)C3)c1	-3	1	0	83*	81*
Cc1cccc(NC(=O)c2ccc3nc(N4CCOCC4)sc3c2)c1C	0	8	0	1	·
O=C(Nc1cccc2cccnc12)c1ccc(Br)cc1Br	0	3	0	4	·
FC(F)(F)c1cccc(CNC(=S)Nc2ccccc2)c1	-1	2	2	82*	95*
COc1ccc(CNC(=O)c2cccc3c(-c4cccnc4)coc23)cc1OC	·	-12	3	99*	100*
CCOC(=O)c1c(N2C(=O)Nc3cc(Cl)c(Cl)cc3N2O)sc2c1CCCCC2	-3	8	-1	91*	70*
CN(C(=O)c1cccn(Cc2ccccc2)c1=O)c1ccccc1	2	-6	0	2	·
CCCCN(CCCC)S(=O)(=O)c1ccc(NC(=O)c2cccs2)cc1	8	9	-1	86*	72*
NC(=O)c1cc([N+](=O)[O-])ccc1NCc1cccc2ccccc12	-6	5	-4	0	·
c1ccc(CNc2ncnc3scc(-c4cccs4)c23)nc1	-2	7	2	72*	57*
Fc1ccc2[nH]c3c(N4CCc5ccccc5C4)ncnc3c2c1	23*	13	-24	89*	83*
CCn1c(=O)c2ccccc2n2c(SCC(=O)N3CCCc4ccccc43)nnc12	-1	2	0	54*	3	MPTP swell DR=>100;MPTP counter DR=>80
CCc1cc(C(=O)Cc2ccc(F)cc2)c(O)cc1O	-6	7	2	68*	68*
N#CCCn1cc(C=C(C#N)C#N)c(-c2ccc(Cl)cc2)n1	1	3	-2	-2	·
Cc1cc(NC(=S)Nc2ccc(C)c(Cl)c2)n[nH]1	-6	7	3	-1	·
COC(=O)c1c(NC(=O)Cc2ccccc2)sc2c1CC(C)(C)NC2(C)C	1	-5	-4	74*	-3	MPTP swell DR=i;MPTP counter DR=>80
Cc1ccc(S(=O)(=O)Nc2ccc(-n3cnnn3)cc2)c(C)c1	-1	-3	2	-2	·
O=C(CCCCN1CCCCC1)c1ccc2c(c1)Cc1ccccc1-2	-16	-10	4	95*	81*
SMILES	NR3A LBD binder	EBI2 block	SENP1 FRET inh	MPTP inh	MPTP counter	others
Cc1ccc(-c2csc3nc(SCC(=O)N(C)C)n(Cc4ccccc4)c(=O)c23)cc1	1	4	1	-1	·
Cc1ccc(N(CCC#N)C(=O)CN2C(=O)NC(Cc3ccccc3)C2=O)cc1 (stereo not drawn)	-1	-10	1	0	·
CCOc1ccc(NC(=O)c2ccc3c(c2)OCCO3)cc1S(=O)(=O)N(CC)CC	2	-7	-1	0	·
Cn1nc(C(=O)O)c(=O)n(C)c1=O	0	-2	2	-2	·
CCc1noc(C)c1C(=O)OCC(=O)Nc1ccccc1SC	2	7	3	0	·
O=C(Nc1ccccc1Br)C1CCC(=O)N1Cc1ccccc1Cl (stereo not drawn)	-1	-10	0	66*	78*
CCOC(=O)C1=C(CC)Nc2ccccc2N/C1=N\S(=O)(=O)c1ccc2ccccc2c1	-1	2	-3	7	·
Cc1ccc(NC(=O)N2CCCC(c3ccccc3)C2)cc1 (stereo not drawn)	0	20	2	0	·
Cc1cccc(SCC(=O)Nc2ccc3c(c2)OCCO3)c1	-2	2	-1	-1	·
Cc1cc(NC(=O)Nc2ccc(Cl)c(Cl)c2)no1	-3	3	1	82*	94*
CC1(C)C(=O)Nc2ccccc2N1C(=O)CSc1nc(-c2ccccc2)cs1	-2	2	3	98*	70*
O=C(O)Cc1ccc2oc(-c3cccnc3)nc2c1	0	-10	-2	1	·
O=C(Nc1ccc(Cl)cc1)N1CCN(Cc2ccc3c(c2)OCO3)CC1	0	31	3	1	·
CCCCCc1c2c(cc(O)c1C(=O)O)OC(=O)c1cc(C(=O)CCCC)c(OC)cc1O2	-6	17	1	95*	57*
O=C(Nc1ccc([N+](=O)[O-])cc1)Nc1ccc2[nH]c(=O)[nH]c2c1	24*	3	-28	82*	71*
COc1cccc(-c2cc(C(=O)Nc3cccnc3Cl)no2)c1	0	7	0	-1	·
COc1ccc(CCNC(=O)C2CCN(Cc3nc(-c4ccc(Cl)cc4)oc3C)CC2)cc1OC	1	0	-2	5	·
Cc1cn(CC(=O)NCCNc2ccc([N+](=O)[O-])cn2)c(=O)[nH]c1=O	1	-6	-1	2	·
O=C(Nc1cc(S(=O)(=O)Nc2ccc(Cl)cc2)ccc1O)c1ccc(S(=O)(=O)N2CCCCCC2)cc1	30*	10	3	91*	42*
Cc1cc(C)cc(Oc2nc(C(F)(F)F)nc3ccccc23)c1	0	2	2	80*	-4	MPTP swell DR=>100;MPTP counter DR=78*
COc1cc(CCN=Cc2cc(Cl)cc(Cl)c2O)c([N+](=O)[O-])cc1OC	·	-1	-20	-1	·
COC(=O)c1ccccc1NC(=O)c1cccnc1	0	4	2	3	·
Cc1cc[n+](-c2[nH]c(=O)sc2/C=N/N=C(\[O-])c2ccncc2)cc1C	-3	-8	2	0	·

Assay outcomes as filed in PubChem BioAssay.
